# Source: ChEMBL document CHEMBL3232830, “Effect of prime-site sequence of retro-inverso-modified HTLV-1 protease inhibitor” (Bioorg Med Chem, 2014)
# Starred links: 1 amine or outer side, 2 acyl side, 3 side chain; linkers in the order of their positions; H or OH if unused. Non-standard residues stand in square brackets, D forms with d. Residues, ends and D or L forms follow the SMILES beside them. *: point of attachment. X1 = CC(C)C[C@H](C(=O)[*:2])[C@H](O)C[C@H]1CCCN1[*:1]; CO = O=C([*:1])[*:2]; NHBn = c1ccc(CN*)cc1
# Molecular target: Protease (Human T-cell leukemia virus type I, UniProt Q82134, C109A/C90A/L40I)
# Sequence (Q82134 entry or part of it C109A/C90A/L40I): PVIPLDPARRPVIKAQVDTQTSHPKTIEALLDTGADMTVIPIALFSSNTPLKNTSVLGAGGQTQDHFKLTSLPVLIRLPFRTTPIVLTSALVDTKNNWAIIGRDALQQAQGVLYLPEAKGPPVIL
# Test: (§1) Inhibition of HTLV-1 protease L40I/C90A/C109A mutant using dodecapeptide as substrate by HPLC analysis; call rule not given here
# Summary of the method: (§2)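 Synthetic mutant HTLV-1 protease at 5.6 nM, with a dodecapeptide substrate, in 0.5 M sodium acetate pH 5.6 containing 10% glycerol, 10 mM DTT and 4 M NaCl. Loss of substrate during incubation followed by reversed-phase HPLC (C18, 10–40% CH3CN gradient over 30 min in 0.1% TFA). IC50 from a sigmoidal dose–response curve; assay run three times.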
row,SMILES,IC50 [µM]
1,CC[C@@H](C)[C@@H](NC(=O)[C@@H](CC(C)C)[C@H](O)C[C@H]1CCCN1C(=O)/C=C/c1ccccc1)C(=O)N[C@@H](C(=O)N1CCC[C@@H]1C(=O)N1CCC[C@@H]1C(N)=O)C(C)C,290
2,CC[C@@H](C)[C@@H](NC(=O)[C@@H](CC(C)C)[C@H](O)C[C@H]1CCCN1C(=O)CCC(C)C)C(=O)N[C@@H](C(=O)N1CCC[C@@H]1C(=O)N1CCC[C@@H]1C(N)=O)C(C)C,520
3,CC[C@@H](C)[C@@H](NC(=O)[C@@H](CC(C)C)[C@H](O)C[C@H]1CCCN1C(=O)C(C)(C)C)C(=O)N[C@@H](C(=O)N1CCC[C@@H]1C(=O)N1CCC[C@@H]1C(N)=O)C(C)C,1000
4,CC[C@@H](C)[C@@H](NC(=O)[C@@H](CC(C)C)[C@H](O)C[C@H]1CCCN1C(=O)[C@H](NC(C)=O)[C@H](C)CC)C(=O)N[C@@H](C(=O)N1CCC[C@@H]1C(=O)N1CCC[C@@H]1C(N)=O)C(C)C (Ac-[dI][X1][dI][dV][dP][dP]-NH2),110
5,CC[C@@H](C)[C@@H](NC(=O)[C@@H](CC(C)C)[C@H](O)C[C@H]1CCCN1C(=O)c1ccccc1)C(=O)N[C@@H](C(=O)N1CCC[C@@H]1C(=O)N1CCC[C@@H]1C(N)=O)C(C)C,1100
6,CC[C@@H](C)[C@@H](N)C(=O)N1CCC[C@@H]1C[C@@H](O)[C@H](CC(C)C)C(=O)N[C@@H](C(=O)N[C@@H](C(=O)N1CCC[C@@H]1C(=O)N1CCC[C@@H]1C(N)=O)C(C)C)[C@H](C)CC,1500
7,CCCC(CCC)C(=O)N1CCC[C@@H]1C[C@@H](O)[C@H](CC(C)C)C(=O)N[C@@H](C(=O)N[C@@H](C(=O)N1CCC[C@@H]1C(=O)N1CCC[C@@H]1C(N)=O)C(C)C)[C@H](C)CC,420
8,CC[C@@H](C)[C@@H](NC(=O)[C@@H](CC(C)C)[C@H](O)C[C@H]1CCCN1C(=O)OCc1ccccc1)C(=O)N[C@@H](C(=O)N1CCC[C@@H]1C(=O)N1CCC[C@@H]1C(N)=O)C(C)C,380
9,CC[C@@H](C)[C@@H](NC(=O)[C@@H](CC(C)C)[C@H](O)C[C@H]1CCCN1C(=O)NCc1ccccc1)C(=O)N[C@@H](C(=O)N1CCC[C@@H]1C(=O)N1CCC[C@@H]1C(N)=O)C(C)C ({NHBn-CO}-[X1][dI][dV][dP][dP]-NH2),160
10,CC[C@@H](C)[C@@H](NC(=O)[C@@H](CC(C)C)[C@H](O)C[C@H]1CCCN1C(=O)CCc1ccccc1)C(=O)N[C@@H](C(=O)N1CCC[C@@H]1C(=O)N1CCC[C@@H]1C(N)=O)C(C)C,160
11,CC[C@@H](C)[C@@H](NC(=O)[C@@H](CC(C)C)[C@H](O)C[C@H]1CCCN1C(=O)[C@H](NC(=O)[C@H](N)CCC(N)=O)[C@H](C)CC)C(=O)N[C@@H](C(=O)N1CCC[C@@H]1C(=O)N1CCC[C@@H]1C(N)=O)C(C)C,2000

# Molecular target: Protease (Human T-cell leukemia virus type I, UniProt Q82134, L40I/C90A/C109A)
# Sequence (Q82134 entry or part of it L40I/C90A/C109A): as the sequence (Q82134 entry or part of it C109A/C90A/L40I) above
# Test: as §1
# Summary of the method: as §2
row,SMILES,IC50
1,CC[C@@H](C)[C@@H](NC(=O)[C@@H](CC(C)C)[C@H](O)C[C@H]1CCCN1)C(=O)N[C@@H](C(=O)N1CCC[C@@H]1C(=O)N1CCC[C@@H]1C(N)=O)C(C)C,Not Active
